Where two headings read alike, the source gives them in different places.
Key:
GFP+ SUM159PT cells = format: cell-based; settings: PL 3 and 10 μM
Summary of the method: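 SUM159PT cells carrying a lentiviral Stat3-GFP reporter (GFP driven by four M67 repeats) were grown as xenografts in pre-cleared mammary glands of SCID/Beige mice. Excised tumors were digested to single cells and FACS-sorted into GFP+ and GFP− populations. Mammosphere formation efficiency was then assayed in MEGM+ without or with test compound.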

Stat3 phosphorylation [1] = test: Phosphoflow assay, G-CSF stimulated Stat3 phosphorylation in Kasumi-1 cells; format: cell-based; settings: read-out: IC50 G-CSF stimulated Stat3 phosphorylation, Mean ± SEM, n ≥ 2, G-CSF 10 ng/ml 15′
MCF 10A = test: Anchorage independent growth; format: cell-based
MDA-MB-468 cells = test: Anchorage independent growth; format: cell-based, human
Toxicity in mice = format: in vivo; settings: up to a dose of 30 mg/Kg/day for 14 days
Hs 578T cells = test: Anchorage independent growth; format: cell-based, human; settings: read-out: IC50 Anchorage independent growth (MTT), Mean ± SEM, n ≥ 2
Summary of the method: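 Cells grown in triplicate in ultra-low-attachment 96-well plates in complete DMEM ± test compound (0/0.1/0.3/1/3/10/100 μM) for 48–72 hrs. Viable cells were quantitated by MTT. Relative % viability was calculated as treated ÷ untreated × 100 and plotted against log concentration. IC50 was derived from ≥2 replicate experiments.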

Sum159PT = test: Anchorage independent growth; format: cell-based
T-47D = test: Anchorage independent growth; format: cell-based, human
Stat3-regulated genes [2] = test: Quantitative RT-PCR of Stat3-regulated genes in MDA-MB-468 cells; format: cell-based, human; settings: 30 μM, 6–8 hr
Stat3-regulated genes [3] = test: mRNA of Stat3-regulated genes in MDA-MB 468 xenograft tumors; format: in vivo, nude mice; settings: 15 mg/Kg; vs vehicle; p<0.05; listed as PL
Summary of the method: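 mRNA levels of Stat3-regulated genes were measured by Q-RT-PCR in excised tumors from nude mice bearing subcutaneous MDA-MB-468 xenografts. Mice had been treated i.p. with test compound 15 mg/Kg in DMSO or with vehicle, 5 days/week for 3 weeks. Values were normalized to β-actin and compared against vehicle-treated tumors.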

ZR-75-1 = test: Anchorage independent growth; format: cell-based
MDA-MB-453 = test: Anchorage independent growth; format: cell-based
MDA-MB-231 cells = test: Anchorage independent growth; format: cell-based, human
cleaved caspase 3 = test: Cleaved caspase 3 in MDA-MB-468 cells; format: cell-based, human; settings: PL 30μM, 12 hrs
Summary of the method: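 MDA-MB-468 cells were exposed to 30 μM test compound and sampled over 15 min to 24 h. Cleaved caspase 3 and GAPDH were measured in whole protein by Luminex bead immunoassay. GAPDH-normalized active caspase 3 was expressed as a percentage of the pre-treatment value.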

Stat3 phosphorylation [4] = test: Constitutive Stat3 phosphorylation in breast cancer cell lines; format: cell-based, human; settings: for IC50: read-out: IC50 Constitutive Stat3 phosphorylation, Mean ± SEM, n ≥ 2
[5] = target: glutathione S-transferase pi 1 (GSTP1); settings: read-out: IC50 for GSTP1 inhibition; cited from earlier work
MEF/GFP-Stat3α cells = test: Anchorage-independent colony growth and MTT viability of MEF/GFP-Stat3α cells; format: cell-based; settings: 3μM of PL
Summary of the method: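 Stat3−/− MEFs stably expressing GFP-Stat3α were grown under anchorage-independent conditions with increasing doses of test compound, then photographed. Mean colony number from duplicate wells was taken as a percentage of DMSO-treated cells. Viability by MTT was also expressed relative to DMSO-treated cells. IC50 values were fitted against log concentration.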

MCF-7 = test: Anchorage independent growth; format: cell-based, human
MC1 = test: Mammosphere assay, patient-derived xenograft cells; format: cell-based, human; settings: read-out: IC50 Mammosphere assay, Mean ± SEM, n ≥ 2
Summary of the method: (§1)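 Patient-derived breast tumors serially grown in SCID/Beige mouse fat pad were excised, minced, collagenase-digested, mesh-filtered and suspended as single cells in MEGM+. Cells were plated in serum-free, growth-factor-enriched medium in low-attachment plates ± test compound (0/0.1/0.3/1/3/10/100 μM), fed twice weekly, and counted by automated colony counter after 5–12 days. Percent of untreated colony number was fitted for IC50.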

MCF-12A = test: Anchorage independent growth; format: cell-based
BCM-2665 = test: Mammosphere assay, patient-derived xenograft cells; format: cell-based, human; settings: read-out: IC50 Mammosphere assay, Mean ± SEM, n ≥ 2
Summary of the method: as §1

[6] = system: MDA-MB-468 tumor xenografts; test: Human breast cancer cell line xenograft assay, tumor growth; format: in vivo, nude mice; settings: 15 mg/Kg body weight/day IP, 21 days; p < 0.05
GFP-Stat3α = GFP-Stat3α (Homo sapiens, UniProt P40763); format: cell-based
Sequence of GFP-Stat3α (P40763 whole entry): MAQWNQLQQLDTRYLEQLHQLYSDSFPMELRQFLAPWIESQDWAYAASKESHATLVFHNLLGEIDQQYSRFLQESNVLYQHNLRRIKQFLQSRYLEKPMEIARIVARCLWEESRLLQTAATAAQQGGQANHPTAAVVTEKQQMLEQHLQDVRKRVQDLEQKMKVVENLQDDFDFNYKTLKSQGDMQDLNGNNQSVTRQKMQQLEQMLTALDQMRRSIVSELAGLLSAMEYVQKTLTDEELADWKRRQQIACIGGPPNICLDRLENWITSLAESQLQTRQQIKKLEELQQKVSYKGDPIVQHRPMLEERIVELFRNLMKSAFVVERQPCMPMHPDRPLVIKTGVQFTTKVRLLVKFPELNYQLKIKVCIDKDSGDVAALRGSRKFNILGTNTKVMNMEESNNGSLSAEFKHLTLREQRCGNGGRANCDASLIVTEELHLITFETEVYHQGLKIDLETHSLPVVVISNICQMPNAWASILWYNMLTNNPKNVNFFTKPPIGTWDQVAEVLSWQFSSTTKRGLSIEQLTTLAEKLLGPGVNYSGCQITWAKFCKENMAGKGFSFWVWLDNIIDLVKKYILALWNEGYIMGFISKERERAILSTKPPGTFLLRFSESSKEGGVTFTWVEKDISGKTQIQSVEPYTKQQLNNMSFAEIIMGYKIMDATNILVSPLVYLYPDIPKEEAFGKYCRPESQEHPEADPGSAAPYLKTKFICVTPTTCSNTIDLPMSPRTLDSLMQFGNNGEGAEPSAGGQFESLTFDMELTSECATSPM

[7] = read-out: Anchorage independent Growth IC50, 80 hrs, no sensitivity taken as 100 μM
[8] = read-out: Anchorage Independent Growth IC50, 16 hrs
[9] = read-out: Anchorage independent Growth IC50, 80 hrs

COc1cc(/C=C/C(=O)N2CCC=CC2=O)cc(OC)c1OC [Piperlongumine, piperlongumine]
mammosphere formation by GFP+ cells (GFP+ SUM159PT cells): completely inhibited
IC50 (Stat3 phosphorylation [1]): 3.7 ± 1.7 µM
IC50 (MCF 10A; read-out: Anchorage Independent Growth IC50, 16 hrs, no sensitivity taken as 100 μM): > 100 µM
IC50 (MCF 10A; [7]): > 100 µM
IC50 (MDA-MB-468 cells; read-out: Anchorage Independent Growth IC50, 16 hrs, MDA-MB-468): 2.8 µM
IC50 (MDA-MB-468 cells; read-out: Anchorage independent Growth IC50, 80 hrs, MDA-MB-468): 0.9 µM
IC50 (MDA-MB-468 cells; read-out: IC50 Anchorage independent growth (MTT), MDA-MB 468, Mean ± SEM, n ≥ 2): 4.6 ± 4.8 µM
toxicity in mice (Toxicity in mice): non-toxic
IC50 (Hs 578T cells): 0.2 ± 0.1 µM
IC50 (Sum159PT; [8]): 12.9 µM
IC50 (Sum159PT; [9]): 0.8 µM
IC50 (T-47D; [8]): 42 µM
IC50 (T-47D; [9]): 0.3 µM
increase of FAS (CD95) mRNA (Stat3-regulated genes [2]): two fold
reduction of β-actin-normalized BcL-xL mRNA in tumors (Stat3-regulated genes [3]): ~ 50%
reduction of β-actin-normalized Survivin mRNA in tumors (Stat3-regulated genes [3]): ~ 50%
IC50 (ZR-75-1; [8]): 80.6 µM
IC50 (ZR-75-1; [9]): 0.8 µM
IC50 (MDA-MB-453; [8]): 15.5 µM
IC50 (MDA-MB-453; [9]): 1.7 µM
IC50 (MDA-MB-231 cells; read-out: Anchorage Independent Growth IC50, 16 hrs, MDA-MB-231): 9.2 µM
IC50 (MDA-MB-231 cells; read-out: Anchorage independent Growth IC50, 80 hrs, MDA-MB-231): 0.3 µM
IC50 (MDA-MB-231 cells; read-out: IC50 Anchorage independent growth (MTT), MDA-MB 231, Mean ± SEM, n ≥ 2): 1.2 ± 1.8 µM
increase of caspase 3 cleavage compared to earlier time points (cleaved caspase 3): ~ 12 fold
effect on levels of total Stat3 or pStat1, pStat5 and total Stat1 (Stat3 phosphorylation [4]; MDA-MB-231 and MDA-MB-468 (pStat1, pStat5, total Stat1 in MDA-MB-468)): without substantially affecting
reduction of pStat3 levels at 15 min (Stat3 phosphorylation [4]; MDA-MB-468, PL 30 μM): > 50%
time of maximal reduction of pStat3 (Stat3 phosphorylation [4]; MDA-MB-468, PL 30 μM): ≤ 30 min
pStat3 levels in the GFP+ cells (Stat3 phosphorylation [4]; Sum159PT xenograft-derived GFP+ cells, increasing doses of PL): decreased
IC50 (Stat3 phosphorylation [4]; MDA-MB 231): 0.4 ± 0.5 µM
IC50 (Stat3 phosphorylation [4]; MDA-MB 468): 2.8 ± 2.1 µM
IC50 [5]: ~100 µM
spheroid colony formation (MEF/GFP-Stat3α cells): completely abrogating
IC50 (MCF-7; [8]): 7 µM
IC50 (MCF-7; [9]): 3.6 µM
IC50 (MC1): 4.2 ± 2.3 µM
IC50 (MCF-12A; [8]): 16.2 µM
IC50 (MCF-12A; [7]): > 100 µM
IC50 (BCM-2665): 0.1 µM
reduction of tumor weight [6]: > 50%

O=C1C=CC(=O)c2c1ccc1c2ccc2ccccc21 [chrysene 1,4 quinone]
IC50 (GFP-Stat3α): 10 µM

— paper PMC4182178 (Oncogene, 2014)
